Measurements collected from several papers.
Compare with care: the assays were run in different laboratories.
LCK phosphorylated: Tyrosine-protein kinase Lck, phosphorylated (LCK, Homo sapiens, UniProt P06239)
LCK: Tyrosine-protein kinase Lck (LCK, Homo sapiens, UniProt P06239)

CNC(=O)c1cc2c(Oc3ccc(NC(=O)C4(C(=O)Nc5ccc(F)cc5)CC4)cc3)ccnc2cc1OC  inhibition (LCK phosphorylated; enzyme activity, inhibitor, radiometric; 1 µM): 97%
CN(c1nccc(-c2cnn3ncccc23)n1)C1CC1  remaining signal (LCK; cell-free assay; 1 µM): 98%
CCOc1cc(-c2nncn2C)ccc1Nc1ncc2cc(C)nc(NCC(C)(C)C)c2n1  inhibition (LCK; enzyme activity, inhibitor, FRET; 1 µM): < 15%
CN(C)C1CCN(CC#Cc2nn(C3CCCC3)c3nc(NCc4ccccc4)ncc23)C1 (stereo not shown)  inhibition (LCK; enzyme activity, inhibitor, FRET; 0.1 µM): 17%
O=C(Nc1cccnn1)N1CC(C/C=C/c2cncc(Oc3ccc(C(F)(F)F)cn3)n2)C1  remaining binding (LCK; cell-free assay, competition with immobilised ligand; 1 µM): 100%
Cc1cc(NC(=O)c2cccc3cc(-c4cccc5[nH]nc(N)c45)ccc23)ccc1F  activity vs control (LCK; enzyme activity, inhibitor; 0.1 µM): 90%
CNCc1ccc(-c2cc(-c3nc(-c4ccc(S(=O)(=O)C(C)C)cc4)cnc3N)on2)cc1  inhibition (LCK; enzyme activity, inhibitor; 2 µM): 64%
Cc1ccc(Nc2nccc(N(C)c3ccc4c(C)n(C)nc4c3)n2)cc1S(N)(=O)=O  inhibition (LCK; enzyme activity, inhibitor; 0.3 µM): 59%
C[C@H](NC(=O)c1cnc2n1[C@](C)(Cc1ccc(C#N)cc1)C(=O)N2c1cc(Cl)c(F)c(Cl)c1)C(=O)NC1(c2ccccn2)CC1  remaining binding (LCK; cell-free assay, competition with immobilised ligand; 1 µM): 100%
CN(C)c1ncc(F)c(-c2cnn3ncccc23)n1  remaining signal (LCK; cell-free assay; 1 µM): 76%
Cc1cc(-n2nc(Cc3cc(F)cc(C(F)(F)F)c3)nc2C)ccc1C(N)=O  remaining binding (LCK; cell-free assay, competition with immobilised ligand; 1 µM): 100%
Cc1cn(-c2cc(NC(=O)c3ccc(C)c(Nc4nccc(-c5cccnc5)n4)c3)cc(C(F)(F)F)c2)cn1  activity vs control (LCK; enzyme activity, inhibitor; 0.5 µM): 22.2%
CCS(=O)(=O)c1cc2cc(C[C@](O)(CC(C)(C)c3ccc(F)cc3C(N)=O)C(F)(F)F)[nH]c2cn1  remaining binding (LCK; cell-free assay, competition with immobilised ligand; 1 µM): 100%
N[C@H]1CCN(c2nccc(-c3cnn4ncccc34)n2)C1  remaining signal (LCK; cell-free assay; 1 µM): 90%
CNC(=O)Nc1ccc2c(c1)[C@@]1(CC2)OC(=O)N(CC(=O)N(Cc2ccc(F)cc2)[C@@H](C)C(F)(F)F)C1=O  remaining binding (LCK; cell-free assay, competition with immobilised ligand; 1 µM): 86%
COc1cc(/C=C/C(=O)CC(=O)/C=C/c2ccc(O)c(OC)c2)ccc1O  activity vs control (LCK; enzyme activity, inhibitor; 1 µM): 80%
O=C1c2ccccc2-c2n[nH]c3cccc1c23  activity vs control (LCK; enzyme activity, inhibitor; 0.5 µM): 97.1%
O=C(O)c1cc(-c2ccc(C3CCNCC3)cc2)c2ccc(-c3ccc(C(F)(F)F)cc3)cc2c1  remaining binding (LCK; cell-free assay, competition with immobilised ligand; 1 µM): 100%
Cc1ccc(C(=O)NCc2ccsc2)cc1C#Cc1cn(C(C)C)c2ncnc(N)c12  activity vs control (LCK; enzyme activity, inhibitor; 1 µM): 3%
FC(F)(F)Oc1cccc(-c2cnc3ccc(-c4ccncc4)nn23)c1  activity vs control (LCK; enzyme activity, inhibitor, radiometric; 5 µM): 25%
CS(=O)(=O)N1CCCC(NC(=O)[C@H](CCC2CCCCC2)NC(=O)c2ccc(CNc3ncnc4c3nnn4-c3ccccc3)cc2)C1 (stereo partly shown)  remaining binding (LCK; cell-free assay, competition with immobilised ligand; 0.1 µM): 100%
COc1cc2ncnc(Nc3ccc(Oc4ccccc4)c(C)c3C)c2cc1OC  inhibition (LCK; enzyme activity, inhibitor; 1 µM): 83%
C=CC(=O)Nc1cc(Nc2nccc(Nc3cc(Cl)c(F)cc3C(C)(C)O)n2)c(OC)cc1N1CC[C@@H](N(C)C)C1  inhibition (LCK phosphorylated; enzyme activity, inhibitor; 1 µM): 5%
CC/C(=N\NC(=O)NCc1cccc(O)c1)c1ccc(O)c(C)c1O  inhibition (LCK; enzyme activity, inhibitor; 0.1 µM): 2%
CN(C)CC#Cc1ccc(OCCCc2sc(N3CCc4cccc(C(=O)Nc5nc6ccccc6s5)c4C3)nc2C(=O)O)c(F)c1  remaining binding (LCK; cell-free assay, competition with immobilised ligand; 1 µM): 100%
